# Results of several laboratories.
# Read-out: cell growth or viability
SMILES,cell line,test,setting,IC50
N.N.[Cl][Pt][Cl],NIH3T3,,"96 h, 3D culture",33.8 µM
COc1cc(C(=O)c2nc(-c3c[nH]c4ccccc34)c[nH]2)cc(OC)c1OC,PC-3,MTS,72 h,0.0711 µM
CC(C)C[C@H](NC(=O)[C@H](CCCCN)NC(=O)[C@H](Cc1c[nH]c2ccccc12)NC(=O)[C@H](CCCNC(=N)N)NC(=O)[C@H](CCCCN)NC(=O)[C@H](CC(C)C)NC(=O)[C@H](Cc1ccccc1)NC(=O)[C@H](CCCCN)NC(=O)[C@H](CCCCN)NC(=O)[C@H](CC(C)C)NC(=O)[C@H](CC(C)C)NC(=O)[C@H](CCCCN)NC(=O)[C@@H](N)CO)C(N)=O,A549,MTT,24 h,26 µM
COc1cc(C(=O)c2nc(-c3cccc4[nH]ccc34)c[nH]2)cc(OC)c1OC,PC-3,MTS,72 h,~0.0013 µM
CC[C@H](C)[C@H](NC(=O)CN)C(=O)NCC(=O)N[C@@H](C)C(=O)N[C@H](C(=O)N[C@@H](CC(C)C)C(=O)N[C@@H](CCCCN)C(=O)N[C@H](C(=O)N[C@@H](CC(C)C)C(=O)N[C@H](C(=O)N[C@H](C(=O)NCC(=O)N[C@@H](CC(C)C)C(=O)N1CCC[C@H]1C(=O)N[C@@H](C)C(=O)N[C@@H](CC(C)C)C(=O)N[C@H](C(=O)N[C@@H](CO)C(=O)N[C@@H](Cc1c[nH]c2ccccc12)C(=O)N[C@H](C(=O)N[C@@H](CCCCN)C(=O)N[C@@H](CCCNC(=N)N)C(=O)N[C@@H](CCCCN)C(=O)N[C@@H](CCCNC(=N)N)C(=O)N[C@@H](CCC(N)=O)C(=O)N[C@@H](CCC(N)=O)C(N)=O)[C@@H](C)CC)[C@@H](C)CC)[C@@H](C)O)[C@@H](C)O)C(C)C)C(C)C,IPEC-J2,MTT,24 h,8.58 µM
COc1cc(C(=O)c2nc(-c3cccc4[nH]ccc34)cn2C)cc(OC)c1OC,PC-3,MTS,72 h,0.17 µM
N.N.[Cl][Pt][Cl],WSU-NHL,ATP luminescence,72 h,1.18 µM
CC(C)C[C@H](NC(=O)[C@@H](N)CCCNC(=N)N)C(=O)N[C@@H](CCCNC(=N)N)C(=O)N[C@@H](CCCCN)C(=O)N[C@@H](Cc1ccccc1)C(=O)N[C@@H](CCCNC(=N)N)C(=O)N[C@@H](CCCNC(=N)N)C(=O)N[C@@H](CCCNC(=N)N)C(=O)N[C@@H](Cc1ccccc1)C(=O)N[C@@H](CCCNC(=N)N)C(=O)N[C@@H](CCCCN)C(=O)N[C@@H](CCC(=O)O)C(=O)NCC(N)=O,A549,MTT,24 h,> 500 µM
COc1cc(C(=O)c2nc(-c3ccc4[nH]ccc4c3)c[nH]2)cc(OC)c1OC,PC-3,MTS,72 h,0.0277 µM
CC(C)[C@H](NC(=O)[C@H](CCCCN)NC(=O)[C@H](Cc1c[nH]c2ccccc12)NC(=O)[C@H](Cc1c[nH]c2ccccc12)NC(=O)[C@H](CCCNC(=N)N)NC(=O)[C@H](Cc1c[nH]c2ccccc12)NC(=O)[C@H](CCCNC(=N)N)NC(=O)[C@@H](N)CCCNC(=N)N)C(=O)N[C@@H](Cc1c[nH]cn1)C(=O)N[C@@H](Cc1c[nH]c2ccccc12)C(=O)N[C@@H](Cc1c[nH]cn1)C(=O)N[C@@H](CCC(=O)O)C(=O)N[C@@H](Cc1c[nH]c2ccccc12)C(N)=O,A549,MTT,24 h,> 500 µM
COc1c(C)c2c(c(O)c1C/C=C(\C)CCC(=O)O)C(=O)OC2,JIMT-1,,,1.15 µM
CC(C)[C@H](NC(=O)[C@H](CCCCN)NC(=O)[C@H](Cc1c[nH]c2ccccc12)NC(=O)[C@H](Cc1c[nH]c2ccccc12)NC(=O)[C@H](CCCNC(=N)N)NC(=O)[C@H](Cc1c[nH]c2ccccc12)NC(=O)[C@H](Cc1c[nH]cn1)NC(=O)[C@@H](N)CCCNC(=N)N)C(=O)N[C@@H](Cc1c[nH]cn1)C(=O)N[C@@H](Cc1c[nH]c2ccccc12)C(=O)N[C@@H](CCCNC(=N)N)C(=O)N[C@@H](CCC(=O)O)C(=O)N[C@@H](Cc1c[nH]c2ccccc12)C(N)=O,A549,MTT,24 h,> 500 µM
O=C1CCP(c2ccccc2)CC1,PC-3,MTT,72 h,84.2 µM
CC(=N)S,NIH3T3,,96 h,109 µM
CC[C@H](C)[C@H](NC(=O)[C@H](CCCCN)NC(=O)[C@H](CCCNC(=N)N)NC(=O)[C@H](Cc1ccccc1)NC(=O)[C@H](CCCNC(=N)N)NC(=O)[C@H](CCCNC(=N)N)NC(=O)[C@H](CCCNC(=N)N)NC(=O)[C@H](Cc1ccccc1)NC(=O)[C@H](CCCCN)NC(=O)[C@H](CCCNC(=N)N)NC(=O)[C@H](CC(C)C)NC(=O)[C@@H](N)CCCNC(=N)N)C(=O)NCC(N)=O,A549,MTT,24 h,> 500 µM
